From publication PMC3103606 (Chemico-biological interactions, 2011)

Tests used:
Type in all cases: biochemical
ALDH3A1 [1] = target: T1, ALDH3A1 (Homo sapiens, UniProt P30838); assay: ALDH3A1 dehydrogenase assay; conditions: read-out: (Dehydrogenase assay) IC50; ALDH3A1, 1 mM benzaldehyde, […] NADP+, pH 7.5
T1 sequence (P30838 1-453): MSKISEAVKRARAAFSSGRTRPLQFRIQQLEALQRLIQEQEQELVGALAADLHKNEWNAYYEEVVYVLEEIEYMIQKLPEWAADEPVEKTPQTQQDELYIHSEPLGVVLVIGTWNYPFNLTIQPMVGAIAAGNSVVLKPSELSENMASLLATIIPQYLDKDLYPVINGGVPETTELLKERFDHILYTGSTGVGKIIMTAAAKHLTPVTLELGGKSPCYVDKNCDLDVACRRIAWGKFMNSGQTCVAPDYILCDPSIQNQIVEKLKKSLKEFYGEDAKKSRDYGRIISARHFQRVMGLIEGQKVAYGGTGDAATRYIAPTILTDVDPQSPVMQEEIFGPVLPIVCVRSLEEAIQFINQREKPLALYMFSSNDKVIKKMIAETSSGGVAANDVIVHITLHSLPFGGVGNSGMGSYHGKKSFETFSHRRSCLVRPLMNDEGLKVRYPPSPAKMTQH

ALDH2 = target: T2, ALDH2 (Homo sapiens, UniProt P05091); assay: Isoenzyme selectivity: ALDH2 dehydrogenase activity; conditions: 10 μM concentration, aldehyde oxidation
T2 sequence (P05091 18-517): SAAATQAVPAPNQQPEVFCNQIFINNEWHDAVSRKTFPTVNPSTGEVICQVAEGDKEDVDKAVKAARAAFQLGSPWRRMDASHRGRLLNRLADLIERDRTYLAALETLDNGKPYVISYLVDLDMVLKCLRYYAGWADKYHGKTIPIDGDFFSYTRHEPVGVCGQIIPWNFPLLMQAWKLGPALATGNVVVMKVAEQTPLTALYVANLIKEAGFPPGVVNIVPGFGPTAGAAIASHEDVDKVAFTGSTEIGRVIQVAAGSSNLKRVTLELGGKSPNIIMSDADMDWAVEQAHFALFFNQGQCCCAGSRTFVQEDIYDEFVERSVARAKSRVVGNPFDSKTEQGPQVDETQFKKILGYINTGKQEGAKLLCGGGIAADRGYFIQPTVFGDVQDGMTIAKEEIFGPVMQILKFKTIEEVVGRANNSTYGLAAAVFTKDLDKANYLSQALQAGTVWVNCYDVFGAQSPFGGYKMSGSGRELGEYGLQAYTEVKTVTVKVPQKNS

ALDH3A1 [2] = target: T1, ALDH3A1; assay: ALDH3A1 esterase assay; conditions: read-out: (Esterase assay) IC50; ALDH3A1, 0.8 mM para-nitrophenylacetate, pH 7.5
Outline: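 Reactions used nickel-NTA/Q-sepharose-purified recombinant ALDH3A1 at 180 nM in 25 mM sodium HEPES. Inhibitor was preincubated with enzyme for 2 min, and 0.8 mM para-nitrophenylacetate then started the reaction. para-Nitrophenol formation was read spectrophotometrically at 405 nm (ε 18,000 M−1cm−1).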

ALDH1A1 = target: T3, ALDH1A1 (Homo sapiens, UniProt P00352); assay: Isoenzyme selectivity: ALDH1A1 dehydrogenase activity; conditions: 10 μM concentration, aldehyde oxidation
T3 sequence (P00352 1-501): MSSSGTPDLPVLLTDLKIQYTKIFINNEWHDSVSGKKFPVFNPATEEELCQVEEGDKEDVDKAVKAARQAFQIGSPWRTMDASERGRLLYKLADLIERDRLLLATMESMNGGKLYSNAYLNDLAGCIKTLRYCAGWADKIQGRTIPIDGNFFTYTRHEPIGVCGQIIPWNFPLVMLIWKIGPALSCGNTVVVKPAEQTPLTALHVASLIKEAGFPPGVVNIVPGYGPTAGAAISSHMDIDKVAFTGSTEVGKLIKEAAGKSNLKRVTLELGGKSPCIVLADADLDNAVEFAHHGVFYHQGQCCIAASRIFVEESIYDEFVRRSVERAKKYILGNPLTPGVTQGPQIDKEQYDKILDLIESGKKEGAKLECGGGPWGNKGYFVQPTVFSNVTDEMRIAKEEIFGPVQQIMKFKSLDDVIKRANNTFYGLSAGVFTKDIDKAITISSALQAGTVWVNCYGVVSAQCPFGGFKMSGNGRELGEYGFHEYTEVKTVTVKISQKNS

SMILES | IC50 (ALDH3A1 [1]) | inhibition of ALDH2 (ALDH2) | IC50 (ALDH3A1 [2]) | inhibition of ALDH1A1 (ALDH1A1)
CC(=O)Nc1ccc(Nc2ccc(S(C)(=O)=O)cc2[N+](=O)[O-])cc1 [CB29] | 5 µM | less than 10% | 0.5 µM | less than 10%
CCSc1nnc2c(n1)OC(C(=O)c1ccc(OC)cc1)Nc1ccccc1-2 (centres unmarked) [CD5] | 1.5 µM | – | 1 µM | –
CCOC(=O)CN1C(=O)C(O)(CC(=O)c2ccncc2)c2ccccc21 (centres unmarked) [CD8] | 6.3 µM | – | 2.2 µM | –
